Source: ChEMBL document CHEMBL1681672, “Antitumor agents 283. Further elaboration of desmosdumotin C analogs as potent antitumor agents: activation of spindle assembly checkpoint as possible mode of action” (2011)
pEC50: −log10 of the molar value. Activity calls are given as the source filed them. The rule behind the calls is not given here.

Legend:
A549 = test: Antiproliferative activity against human A549 cells after 3 days by sulforhodamine B assay; format: functional; details: A549, 72 h, read-out: ED50 (the source's name)
Method in brief: (§1)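 Cells were seeded from freshly trypsinized suspensions at 1500–7500 cells/well and dosed from DMSO-diluted stock. After 3 days of culture, attached cells were fixed with cold 50% TCA and stained with 0.4% SRB. Bound dye was solubilized and absorbance read at 562 nm. ED50 is the concentration giving 50% growth reduction versus untreated cells, averaged from at least three independent determinations. Cells were grown in RPMI-1640 with 25 mM HEPES, 10% FBS and kanamycin.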

HCT-8 = test: Antiproliferative activity against human HCT8 cells after 3 days by sulforhodamine B assay; format: functional; details: HCT-8, 72 h, read-out: ED50 (the source's name); method in brief: as §1
1A9 = test: Antiproliferative activity against human 1A9 cells after 3 days by sulforhodamine B assay; format: functional; details: 1A9, 72 h, read-out: ED50 (the source's name); method in brief: as §1
PC-3 = test: Antiproliferative activity against human PC3 cells after 3 days by sulforhodamine B assay; format: functional; details: for pEC50: PC-3, 72 h, read-out: ED50 (the source's name); method in brief: as §1
KB = test: Antiproliferative activity against human KB cells after 3 days by sulforhodamine B assay; format: functional; details: 72 h, read-out: ED50 (the source's name); method in brief: as §1
[1] = Antiproliferative activity against human KBVIN cells expressing P-glycoprotein after 3 days by sulforhodamine B assay; format: functional; details: 72 h, read-out: ED50 (the source's name); method in brief: as §1
MCF7 = test: Antiproliferative activity against human MCF7 cells after 3 days by sulforhodamine B assay; format: functional; details: MCF7, 72 h, read-out: ED50 (the source's name)
HepG2 = test: Antiproliferative activity against human HepG2 cells after 3 days by sulforhodamine B assay; format: functional; details: for pEC50: HepG2, 72 h, read-out: ED50 (the source's name); method in brief: as §1
[2] = Antiproliferative activity against human CL1-5 cells; format: functional; details: read-out: ED50 (the source's name)
[3] = Effect on MAD1 mRNA expression in human CL1-5 cells at 0.05 ug/ml after 24 hrs by RT-PCR relative to DMSO control; format: functional
[4] = Effect on MAD2 mRNA expression in human CL1-5 cells at 0.05 ug/ml after 24 hrs by RT-PCR relative to DMSO control; format: functional
[5] = Effect on securin mRNA expression in human CL1-5 cells at 0.05 ug/ml after 24 hrs by RT-PCR relative to DMSO control; format: functional
[6] = Effect on separase mRNA expression in human CL1-5 cells at 0.05 ug/ml after 24 hrs by RT-PCR relative to DMSO control; format: functional
[7] = Effect on dynein1 mRNA expression in human CL1-5 cells at 0.05 ug/ml after 24 hrs by RT-PCR relative to DMSO control; format: functional
[8] = Effect on dynactin mRNA expression in human CL1-5 cells at 0.05 ug/ml after 24 hrs by RT-PCR relative to DMSO control; format: functional
[9] = Effect on KNSL1 mRNA expression in human CL1-5 cells at 0.05 ug/ml after 24 hrs by RT-PCR relative to DMSO control; format: functional
[10] = Upregulation of MAD2L1 transcript in human CL1-5 cells at 0.05 ug/ml after 24 hrs by semi-quantitative RT-PCR; format: functional, cell-based
Method in brief: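 CL1-5 cells were seeded at 2.5×10^5 per 60 mm dish and grown 48 h in RPMI with 10% FBS at 37 °C in 5% CO2. Cells then received DMSO or 0.05 μg/mL compound for 24 h. Total RNA was extracted with TRIzol and MAD2L1 was amplified by RT-PCR, with Gβ-like as the control transcript, and bands were compared on gel.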

[11] = Effect on cyclinB mRNA expression in human CL1-5 cells at 0.05 ug/ml after 24 hrs by RT-PCR relative to DMSO control; format: functional
[12] = Effect on CDK1 mRNA expression in human CL1-5 cells at 0.05 ug/ml after 24 hrs by Affymetrix GeneChip microarray relative to DMSO control
[13] = Effect on NEK2A mRNA expression in human CL1-5 cells at 0.05 ug/ml after 24 hrs by Affymetrix GeneChip microarray relative to DMSO control
[14] = Effect on Aurora A mRNA expression in human CL1-5 cells at 0.05 ug/ml after 24 hrs by Affymetrix GeneChip microarray relative to DMSO control
[15] = Effect on Aurora B mRNA expression in human CL1-5 cells at 0.05 ug/ml after 24 hrs by Affymetrix GeneChip microarray relative to DMSO control

Row | Compound | pEC50 (A549) | pEC50 (HCT-8) | pEC50 (1A9) | pEC50 (PC-3) | pEC50 (KB) | pEC50 [1] | pEC50 (MCF7) | pEC50 (HepG2) | other results
1 | COC1=C(C)C(O)=C(C(=O)/C=C/c2ccccc2)C(=O)C1(C)C [DESMOSDUMOTIN C] | 4.95 | 4.93 | 4.95 | 4.45 | 4.89 | 5.02 | – | – | –
2 | CC(=O)O[C@H]1C(=O)[C@@]2(C)[C@H]([C@H](OC(=O)c3ccccc3)[C@]3(O)C[C@H](OC(=O)[C@H](O)[C@@H](NC(=O)c4ccccc4)c4ccccc4)C(C)=C1C3(C)C)[C@]1(OC(C)=O)CO[C@@H]1C[C@@H]2O [PACLITAXEL] | 8.59 | < 7.00 | 8.68 | 8.05 | 8.54 | < 7.00 | < 7.00 | < 7.00 | –
3 | CCCOC1=C(CCC)C(=O)/C(=C(O)/C=C/c2ccccc2)C(=O)C1(CCC)CCC | 5.72 | 5.59 | 5.70 | 5.07 | 5.57 | 5.62 | 5.80 | 5.08 | –
4 | CCCC1=C(OCC(C)C)C(CCC)(CCC)C(=O)/C(=C(O)\C=C\c2ccccc2)C1=O | 5.77 | 5.10 | 5.16 | 4.91 | 5.32 | 5.39 | 5.36 | 4.87 | –
5 | CCCCC1=C(OC)C(CCCC)(CCCC)C(=O)/C(=C(O)\C=C\c2ccccc2)C1=O | 5.19 | 5.11 | 5.23 | 4.89 | 5.15 | 5.07 | 5.36 | 4.62 | –
6 | CCCC1=C(OC)C(CCC)(CCC)C(=O)/C(=C(O)\C=C\c2ccc(I)cc2)C1=O | 5.85 | 5.96 | 5.74 | 5.55 | 5.82 | 5.85 | 5.74 | 5.62 | –
7 | CC[C@]1(O)C[C@H]2CN(CCc3c([nH]c4ccccc34)[C@@](C(=O)OC)(c3cc4c(cc3OC)N(C=O)[C@H]3[C@@](O)(C(=O)OC)[C@H](OC(C)=O)[C@]5(CC)C=CCN6CC[C@]43[C@@H]65)C2)C1 [VINCRISTINE] | 8.32 | 7.62 | – | 7.92 | 8.62 | < 7.00 | 7.92 | 8.54 | –
8 | CCCCOC1=C(CCC)C(=O)/C(=C(O)/C=C/c2ccccc2)C(=O)C1(CCC)CCC | 5.15 | 5.06 | – | 5.02 | 5.10 | 5.05 | 5.28 | 5.10 | –
9 | CCCC1=C(OC)C(CCC)(CCC)C(=O)/C(=C(O)\C=C\c2ccccc2)C1=O | 5.44 | 5.46 | 5.43 | 5.09 | 5.34 | 5.47 | – | – | –
10 | COC1=C(CC=C(C)C)C(=O)/C(=C(O)/C=C/c2ccccc2)C(=O)C1(CC=C(C)C)CC=C(C)C [3,3,5-TRIPRENYLDESMOSDUMOTIN C] | 4.99 | 4.86 | – | 4.91 | 4.88 | 5.05 | 5.09 | 4.95 | –
11 | COC1=C(CCC(C)C)C(=O)/C(=C(O)/C=C/c2ccccc2)C(=O)C1(CCC(C)C)CCC(C)C | 4.74 | 4.89 | 4.79 | – | 4.76 | 4.69 | 4.60 | – | ED50 (PC-3): inactive; ED50 (HepG2): inactive
12 | CCCOC1=C(CCC)C(=O)/C(=C(O)/C=C/c2ccc(I)cc2)C(=O)C1(CCC)CCC | 5.09 | 5.11 | – | 5.02 | 5.19 | 5.21 | 5.29 | 5.14 | –
13 | CCCC1(CC=C(C)C)C(=O)C(C(=O)/C=C/c2ccccc2)=C(O)C(CCC)(CCC)C1=O (stereo not drawn) | 5.15 | 5.17 | – | 5.08 | 5.09 | 5.14 | 5.24 | 5.19 | –
14 | COC1=C(CC(C)C)C(=O)/C(=C(O)/C=C/c2ccccc2)C(=O)C1(CC(C)C)CC(C)C | 5.36 | 5.12 | 5.10 | 4.91 | 5.10 | 5.09 | 5.43 | 4.84 | –
15 | CCCC1=C(OCCC(C)C)C(CCC)(CCC)C(=O)/C(=C(O)\C=C\c2ccccc2)C1=O | 4.95 | 4.82 | – | 4.77 | 4.97 | 4.72 | 5.04 | 4.81 | –
16 | CCCC1=C(OCC)C(CCC)(CCC)C(=O)/C(=C(O)\C=C\c2ccccc2)C1=O | 5.34 | 5.25 | 5.37 | 4.90 | 5.19 | 5.46 | 5.59 | 4.95 | –
17 | CCCC1=C(OC)C(CCC)(CCC)C(=O)/C(=C(O)\C=C\c2ccc(Br)cc2)C1=O | 5.70 | 5.59 | 5.72 | 5.33 | 5.74 | 5.74 | – | – | pEC50 [2]: 6.96; fold change (FC) [3]: 2; fold change (FC) [4]: 2; fold change (FC) [5]: 2; fold change (FC) [6]: 2; fold change (FC) [7]: 2; fold change (FC) [8]: 2; fold change (FC) [9]: 2; Activity [10]: Active; fold change (FC) [11]: 2; fold change (FC) [12]: 2; fold change (FC) [13]: 2; fold change (FC) [14]: 2; fold change (FC) [15]: 2
